From ChEMBL document CHEMBL5385911, “Exploring the Dispersion and Electrostatic Components in Arene-Arene Interactions between Ligands and G4 DNA to Develop G4-Ligands” (J Med Chem, 2024) come the findings set out here.

Molecules are shown by their SMILES. Values after ≈ are worked out from the molar mass of the structure shown. Active and inactive are the calls of the source. The calls are words filed in the database; no cut-off is given here.

Series [1] has as its system Quadruplex DNA. Put plainly: Stabilization of fluorescently labelled c-Myc G4-quadruplex Pu22 DNA (unknown origin) assessed as increase in thermal stability of DNA structure at 5 to 40 equiv. by FRET melting assay. The series is classed as nucleic-acid assay. The settings on record: dose 5-40 equiv. The gist of the method:
(§1)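 Pu22 (FAM/TAMRA, 0.2 μM), folded in 10 mM lithium cacodylate pH 7.4, 2 mM KCl, 98 mM LiCl. Ligand at 5, 10, 25 or 40 equivalents. Heated 10–95 °C; donor emission at 516 nm (excitation 492 nm) normalized. Tm taken at 0.5 normalized emission; ΔTm is Tm with ligand minus Tm without ligand. Duplicate wells.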

Series [2] is described as follows: Stabilization of double stranded PEPu24T mut DNA (unknown origin) assessed as inhibition of Taq DNA polymerase activity by measuring reduction in full length DNA product at 6 uM pretreated for 10 mins followed by incubation with dNTPs for 15 mins by PAGE analysis. The settings on record: time 25.0 min. The gist of the method:
(§2)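 Non-G4 control template: TET-labelled 25 nt primer (1 μM final) annealed to mutated PEPu24T mut (1.25 μM final) in 100 mM KCl. 40 nM template, Taq buffer pH 8.8, 25 mM MgCl2, 0.05 U Taq. Compound on ice 10 min, then 100 μM dNTPs at 37 °C 15 min. Denaturing PAGE; full-length product as % of no-compound sample.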

Series [3] concerns Quadruplex DNA. Put plainly: Stabilization of G4-quadruplex PEPu24T DNA (unknown origin) assessed as inhibition of Taq DNA polymerase activity by measuring reduction in full length DNA product at 0.048 to 6 uM pretreated for 10 mins followed by incubation with dNTPs for 15 mins by PAGE analysis. It counts as nucleic-acid assay. The settings on record: dose 0.048-6 µM, time 25.0 min. The gist of the method: (§3)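 Template made by annealing TET-labelled 25 nt primer (1 μM final) to PEPu24T (1.25 μM final) in 100 mM KCl. Reaction: 40 nM template, Taq buffer pH 8.8 with 50 mM KCl, 25 mM MgCl2, 0.05 U Taq. Compound preincubated on ice 10 min; dNTPs (100 μM) added, 37 °C 15 min. Denaturing 12% urea/formamide PAGE; full-length product expressed as % of no-compound sample; SD of ≥2 independent experiments.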

The test system of series [4] is Quadruplex DNA. Put plainly: Stabilization of 5'-FAM and 3'-TAMRA labelled c-Myc G4-quadruplex Pu24T DNA (unknown origin) assessed as increase in thermal stability of DNA structure at 5 to 40 equiv. by FRET melting assay. The settings on record: dose 5-40 equiv.
The nature of series [5]: Solubility of the compound at pH 7.4. It counts as physicochemical. The settings on record: buffer.
The subject of series [6] is Quadruplex DNA. Put plainly: Stabilization of fluorescently labelled c-Myc G4-quadruplex Pu22 DNA (unknown origin) assessed as increase in thermal stability of DNA structure at 40 equiv. by FRET melting assay. It counts as nucleic-acid assay. The gist of the method:
as §1

The test system of series [7] is Quadruplex DNA. Put plainly: Stabilization of G4-quadruplex PEPu24T DNA (unknown origin) assessed as inhibition of Taq DNA polymerase activity by measuring full length DNA product at 0.24 uM pretreated for 10 mins followed by incubation with dNTPs for 15 mins by PAGE analysis. It counts as nucleic-acid assay. Also on record: scale not given: the % may be the effect or the level left. The settings on record: time 25.0 min. The gist of the method:
as §3

Series [8] has as its system Quadruplex DNA. Put plainly: Binding affinity to c-Myc G4-quadruplex Pu22 DNA (unknown origin) assessed as change in entropy by isothermal titration calorimetry. It counts as nucleic-acid assay. The gist of the method: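 Reverse titration: cell holds 20 μM ligand, syringe 120 μM prefolded G4 DNA, 20 injections in 10 mM potassium phosphate, 100 mM KCl, pH 7.4, at 19 °C. First injection 0.5 μL, then 2 μL, 120 s spacing, 1000 rpm, high-feedback mode. Data fitted to one-site binding model.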
A general note: In ITC the heat of successive injections is recorded.

For series [9], the system named is Quadruplex DNA. Put plainly: Stabilization of G4-quadruplex PEPu24T DNA (unknown origin) assessed as inhibition of Taq DNA polymerase activity by measuring reduction in full length DNA product at 0.048 uM pretreated for 10 mins followed by incubation with dNTPs for 15 mins by PAGE analysis. It counts as nucleic-acid assay. The settings on record: time 25.0 min. The gist of the method:
as §3

In series [10] the test system is Quadruplex DNA. Put plainly: Stabilization of G4-quadruplex PEPu24T DNA (unknown origin) assessed as inhibition of Taq DNA polymerase activity by measuring reduction in full length DNA product at 0.24 uM pretreated for 10 mins followed by incubation with dNTPs for 15 mins by PAGE analysis. It counts as nucleic-acid assay. The note with it: time 25.0 min. The gist of the method:
as §3

A short description of series [11]: Stabilization of double stranded PEPu24T mut DNA (unknown origin) assessed as inhibition of Taq DNA polymerase activity by measuring reduction in full length DNA product at >4 uM pretreated for 10 mins followed by incubation with dNTPs for 15 mins by PAGE analysis. The note with it: time 25.0 min. The gist of the method: as §2
Series [12] has as its system Quadruplex DNA. Put plainly: Binding affinity to c-Myc G4-quadruplex Pu22 DNA (unknown origin) at 0.7 equivalent by NMR titration analysis. It counts as nucleic-acid assay. The note with it: dose 0.7 equiv. The gist of the method:
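Pu22 folded at 100 μM in 10 mM potassium phosphate pH 7.4, 35 mM KCl (95 °C 10 min, cooled overnight). 10% D2O added, giving 90 μM DNA. Compound added stepwise in increasing equivalents. 1D 1H spectra with excitation sculpting, 256 scans, 298 K, 850 MHz.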

Series [13] relates to Quadruplex DNA. Put plainly: Stabilization of fluorescently labelled G4-quadruplex c-KIT2 DNA (unknown origin) assessed as increase in thermal stability of DNA structure at 2 uM by FRET melting assay. It counts as nucleic-acid assay. The gist of the method: (§4)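 0.2 μM FAM/TAMRA dual-labelled oligonucleotide, prefolded in 10 mM lithium cacodylate pH 7.4, 10 mM KCl, 90 mM LiCl (95 °C 10 min, then ≥1 h cold). Ligand added and sample heated from 10 to 95 °C; donor emission at 516 nm (excitation 492 nm) normalized. Tm taken at 0.5 normalized emission; ΔTm is Tm with ligand minus Tm without ligand. Duplicate wells.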

Series [14] deals with Quadruplex DNA. Put plainly: Stabilization of fluorescently labelled G4-quadruplex 25Ceb DNA (unknown origin) assessed as increase in thermal stability of DNA structure at 2 uM by FRET melting assay. It counts as nucleic-acid assay. The gist of the method: as §4
In series [15] the test system is Quadruplex DNA. Put plainly: Stabilization of fluorescently labelled G4-quadruplex Bcl2 DNA (unknown origin) assessed as increase in thermal stability of DNA structure at 2 uM by FRET melting assay. It counts as nucleic-acid assay. The gist of the method:
as §4

Series [16] has as its system Quadruplex DNA. Put plainly: Stabilization of fluorescently labelled G4-quadruplex 21G DNA (unknown origin) assessed as increase in thermal stability of DNA structure at 2 uM by FRET melting assay. The series is classed as nucleic-acid assay. The gist of the method:
as §4

Series [17] concerns Quadruplex DNA. Put plainly: Stabilization of fluorescently labelled G4-quadruplex Bom17 DNA (unknown origin) assessed as increase in thermal stability of DNA structure at 2 uM by FRET melting assay. The series is classed as nucleic-acid assay. The gist of the method:
as §4

The subject of series [18] is Quadruplex DNA. Put plainly: Stabilization of fluorescently labelled G4-quadruplex Tba DNA (unknown origin) assessed as increase in thermal stability of DNA structure at 2 uM by FRET melting assay. It counts as nucleic-acid assay. The gist of the method: as §4
For series [19], the system named is Quadruplex DNA. Put plainly: Stabilization of fluorescently labelled c-Myc G4-quadruplex Pu22 DNA (unknown origin) assessed as increase in thermal stability of DNA structure at 2 uM in presence of double stranded competitor DNA ds26 by FRET melting assay. It counts as nucleic-acid assay. The gist of the method: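 Competition melting: 0.2 μM labelled Pu22 in 10 mM lithium cacodylate pH 7.4, 2 mM KCl, 98 mM LiCl, with ligand plus 0–100 equivalents of ds26 duplex competitor. Heated 10–95 °C; FAM emission normalized. Tm taken at 0.5 normalized emission; ΔTm is Tm with ligand minus Tm without ligand. SD of at least six independent experiments.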

For series [20], the system named is dsDNA. Put plainly: Binding affinity to 5'-Cy5-labelled double stranded DNA ds26 (unknown origin) by microscale thermophoresis analysis. The series is classed as nucleic-acid assay. The gist of the method: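 Cy5-labelled DNA held at 25 nM, folded in 10 mM phosphate, 100 mM KCl, pH 7.4 (95 °C 5 min, cooled to room temperature). Ligand in 16 1:3 dilutions in 10 mM phosphate pH 7.4, 100 mM KCl, 0.05% Tween20. Capillary fluorescence read at 20% LED power; change in fluorescence versus ligand concentration fitted by nonlinear equation for binding constant.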
Background: In MST a laser heats a spot of the sample, and binding alters the fluorescence response.

Series [21] concerns Quadruplex DNA. Put plainly: Stabilization of G4-quadruplex DNA in human HeLa cells assessed as increase in BG4-positive cell nuclei at 1 to 2 uM incubated for 24 hrs by immunofluorescence microscopy. It counts as functional, cell-based. The settings on record: dose 1-2 µM. The gist of the method:
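HeLa cells (60,000 on coverslips) treated 24 h. Cells fixed in 2% paraformaldehyde, permeabilized in 0.1% Triton X-100, blocked in 2% milk. Stained with BG4–FLAG (1/3000), rabbit anti-FLAG, then Alexa594 anti-rabbit, each 1 h at 37 °C; nuclei stained with DAPI. BG4 foci per nucleus counted, 90–166 cells per condition. Welch-corrected t tests on ln-transformed data; mean ± 2SD shown.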

The term solubility denotes the concentration that dissolves in the medium under given conditions. One may read the inhibition as how much of the control response was suppressed.

As to `Cc1cc(NCCCN(C)C)nc(Nc2nc3cc(Cl)c(Cl)cc3nc2C)n1`, the result in series [1], in [3] and in series [4] was Active. Besides, the outcome in [2] was inactive.
Turning to `Cc1cc(C)nc(Nc2nc(C)c3cc(Cl)ccc3n2)n1`, the result in [2] was inactive.
As for `Cc1cc(NCCCN(C)C)nc(Nc2cnc3ccccc3n2)n1`, the result in series [1] and in series [2] was inactive. For the same compound, the outcome in series [3] and in series [4] was Active.
In [5], `Cc1cc(C)nc(Nc2nc(C)c3ccccc3n2)n1` yielded a solubility of 134 µM (≈ 35.6 µg/mL). For the same compound, the outcome in [2] was inactive.
With `Cc1cc(NCCCN(C)C)nc(Nc2nc3ccccc3nc2C)n1`, the outcome in [1], in series [3] and in series [4] was Active. The outcome in series [2] was inactive.
`COc1ccc2nc(Nc3nc(C)cc(NCCCN(C)C)n3)nc(C)c2c1` came in with a solubility in series [5] of 858 µM (≈ 327 µg/mL). For the same compound, the result in series [6] and in series [4] was Active. Further, the outcome in series [2] was inactive.
In [5], `Cc1ccc2nc(Nc3nc(C)cc(NCCCN(C)C)n3)nc(C)c2c1` gave a solubility of 858 µM (≈ 314 µg/mL). The result in series [6] and in series [4] was Active. Further, the Activity in [7] worked out at 30%. Besides, the result in series [2] was inactive.
Compound `COc1ccc2nc(Nc3nc(C)cc(C)n3)nc(C)c2c1` returned a solubility in [5] of 134 µM (≈ 39.6 µg/mL). Further, the outcome in series [2] was inactive.
In series [5], `Cc1cc(NCCCN(C)C)nc(Nc2nc(C)c3cc(Cl)ccc3n2)n1` registered a solubility of 858 µM (≈ 331 µg/mL). Besides, the result in [6] and in series [4] was Active. For the same compound, the result in [2] was inactive.
The compound `Cc1cc(NCCCN(C)C)nc(Nc2ncc3ccccc3n2)n1` gave a solubility in series [5] of 858 µM (≈ 290 µg/mL). Also, the Activity in series [7] is 65%. In addition, in [2], the outcome was inactive. In addition, the result in series [4] was Active.
Turning to `Cc1ccc2nc(Nc3nc(C)cc(C)n3)nc(C)c2c1`, the solubility in series [5] was determined as 134 µM (≈ 37.4 µg/mL). In addition, the result in [2] was inactive.
For the compound `Cc1cc(C)c2nc(Nc3nc(C)cc(NCCCN(C)C)n3)nc(C)c2c1`, in series [5], the solubility worked out at 858 µM (≈ 326 µg/mL). For the same compound, the -TdeltaS in series [8] was 1.85 kcal/mol. Also, the values for the inhibition in [9] and in [10] were 50% and 100%, respectively. Further, the outcome in series [11], in [12], in [13], in series [14], in [15] and in series [16] was Active. In addition, the outcome in series [17], in series [19], in series [21] and in series [4] was Active. Moreover, the outcome in [18] and in series [20] was inactive.
With `Cc1cc(NCCCN(C)C)nc(Nc2nc(C)c3ccccc3n2)n1`, the outcome in series [6] and in [4] was Active. In [2], the outcome was inactive.
Take `Cc1cc(NCCCN(C)C)nc(Nc2nc3cc(C)c(C)cc3nc2C)n1`: the result in series [1], in series [3] and in series [4] was Active. Besides, in series [2], the outcome was inactive.
